OX1R antag-1: antagonists of human orexin 1 receptor; O43613; CHO/OX1R cells, Fluo-8 calcium fluorescence, orexin A; 330,000 compounds, 0.43% hits; inhibition, % at 5 µM;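 active = inhibition above its plate's threshold, mean inhibition of all tested compounds on the plate plus 3 SD, cut at about 37% in these data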;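 note: 0% = orexin A challenge wells and 100% = SB-334867-A antagonist wells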
CHO parental Ca: counter-screen for OX1R antagonists: effect in parental CHO cells; parental CHO-K1, ATP-induced calcium, Fluo-8 fluorescence; inhibition, % at 5.6 µM; 330,000 compounds, 0.63% hits; AID 463079;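 active = inhibition above that plate's mean sample inhibition plus 3 SD, cut at about 26% in these data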;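 note: 0% = ATP-challenged DMSO wells and 100% = DMSO wells without ATP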
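Measured by: calcium-sensitive Fluo-8 fluorescence / Test system: CHO parental line / Controls: ATP-challenged DMSO wells low, unchallenged DMSO wells high / Measure: % inhibition / Compound: single nominal dose of 5.6 µM per compound / Replicates: single well per compound, no replicates / Reagent: ATP as calcium-mobilizing challenge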
TAAR1 ag: agonists of human TAAR1; CHO RD-HGA16 TAAR1, Fluo-8 calcium fluorescence; vehicle wells 0%, saturating PEA agonist 100%; 360,000 compounds, 0.99% hits; activation, % at 3 µM; AID 624467;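 active = activation above the mean activation of all test compounds in the run plus 3 SD, cut at about 38% in these data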
Target sequence (Q96RJ0 whole entry, looked up): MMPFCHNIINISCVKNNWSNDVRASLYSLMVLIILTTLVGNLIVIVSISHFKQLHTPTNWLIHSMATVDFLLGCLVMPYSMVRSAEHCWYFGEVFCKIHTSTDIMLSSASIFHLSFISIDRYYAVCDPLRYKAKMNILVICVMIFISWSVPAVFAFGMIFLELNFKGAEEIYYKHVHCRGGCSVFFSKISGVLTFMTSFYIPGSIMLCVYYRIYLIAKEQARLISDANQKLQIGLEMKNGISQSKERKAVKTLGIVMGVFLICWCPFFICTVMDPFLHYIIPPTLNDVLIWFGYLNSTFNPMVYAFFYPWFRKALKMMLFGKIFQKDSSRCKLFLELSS
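System: CHO-derived RD-HGA16 cells with stable Gα16 and human TAAR1. Times: 17-24 h plating, Fluo-8 75 min 37 °C, 30 min RT. Measured by: calcium-sensitive Fluo-8 signal, excitation 470-495, emission 515-575 nm. Read-out basis: % activation relative to PEA EC100 response. Control set: DMSO and PEA EC100. Repeats: no replicates (n 1).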
TAAR1 antag: human TAAR1 antagonism; Q96RJ0; inhibition, % at 3 µM; CHO RD-HGA16 TAAR1, Fluo-8 calcium fluorescence, antagonist; 360,000 compounds, 1.5% hits; AID 624466;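 active = inhibition above a per-plate cutoff, the mean inhibition of test compounds on that plate plus 3 SD, cut at about 49% in these data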;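 note: 0% = DMSO plus EC80 beta-PEA response and 100% = DMSO alone without agonist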
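Test system: RD-HGA16 CHO cells with stable hTAAR1 and Gα16 / Probe or stimulus: EC80 β-phenethylamine stimulus / Times: seeding 17-24 h prior, 75-min 37 °C, 30-min RT dye loading / Detection: Fluo-8 calcium-sensitive fluorescence / Read-out basis: % inhibition scaled between DMSO and EC80 PEA controls / Repeats: singlicate, one well per test compound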
OX1R antag-2: antagonists of human orexin 1 receptor (OX1R). O43613. OX1R-expressing cells, FRET antagonist read-out. inhibition, % at 6.6 µM. 330,000 compounds, 1.8% hits; in the data active = inhibition mostly above about 38%, no sharp cut-off; inactive = mostly below about 40%;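 note: 0% = agonist challenge alone and 100% = reference antagonist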
GPR7 antagonist: human neuropeptides B/W receptor 1 antagonism; P48145; GPR7-expressing cells, fluorescence antagonist assay; 290,000 compounds, 1.1% hits; inhibition, % at 4.4 µM; in the data active = inhibition above about 16%, passing the limit was not always enough;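 note: cells stimulated with the agonist NPW; 0% = agonist with vehicle and 100% = vehicle without agonist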
Starred values were filed as active, the others as inactive; · = no result given. Only some compounds are listed: those with a hit (about 4.5% of all), similar ones and a draw of the others.

SMILES	OX1R antag-1	CHO parental Ca	TAAR1 ag	TAAR1 antag	OX1R antag-2	GPR7 antagonist
COc1ccc(/C=N/n2c(-c3cccs3)n[nH]c2=S)cc1	-22.9	-4.0	2.1	-1.6	43.2	0.3
CCOC(=O)c1c(C)[nH]c(C)c1S(=O)(=O)NCCc1ccc(SC)cc1	-2.3	-5.0	4.8	-16.1	25.7	-4.0
Cc1ccc(NS(=O)(=O)N2CCCCC2)cc1	·	·	3.7	-19.1	·	·
O=C1c2ccccc2C(=O)c2c(/C=C/N3CCCCC3)ccnc21	·	·	4.5	-5.9	·	·
Cc1ccc(OCCN2CCN(c3ncnc4sc(C)c(C)c34)CC2)cc1	-5.1	4.4	3.5	14.4	43.8*	8.1
CCOC(=O)C1=C(C)N2C(=C(C#N)[C@@H]1c1ccc(C(=O)OC)cc1)SC[C@@]2(O)C(C)(C)C	17.0	0.5	4.2	-19.6	52.6*	0.7
COc1ccccc1-c1cccc(-c2nc(C(=O)Nc3nccs3)cc3c2[C@@H](CCO)N(C(=O)CC2CC2)C3)c1	·	·	11.1	50.9*	·	·
Cc1cc(C(=O)CSc2nc3ccc(Cl)cc3[nH]2)c(C)n1Cc1ccco1	-18.9	-4.5	1.5	8.9	45.4*	·
COc1ccc(NC(=O)/C(Cl)=C(/Cl)S(=O)(=O)Cc2ccc(C)cc2)cn1	·	·	·	·	·	24.1*
CCCN1CCN(CCCNC(=O)CN2C(=O)c3cccnc3Oc3ccc(Cl)cc32)CC1	-6.6	-13.4	0.5	-9.7	2.8	-1.7
CC(C)OCC(O)CN1CCN(CCN2C(=O)c3cccc4cccc(c34)C2=O)CC1 (centres undefined)	-30.4	-7.9	1.4	-8.2	40.6*	-1.6
O=C(Nc1ccccc1F)c1cc(-c2ccco2)nc2ccccc12	-34.0	-25.0	9.3	26.9	26.6	·
COc1ccc(Cl)cc1C(=O)Nc1ccccc1N1CCN(C(=O)C(C)C)CC1	-41.2	-19.1	7.0	19.8	14.3	19.9*
CC(C)(C)c1ccc(-c2cn(-c3ccc(Br)cc3)c3[n+]2CCCS3)cc1	·	·	6.1	14.8	·	55.6*
CCNC(=S)NNC(=O)c1ccc(OC)cc1	3.5	0.4	4.9	0.0	7.0	-4.2
CN1CCN(c2ncnc3sc(-c4ccccc4)cc23)CC1	-17.8	-16.5	1.8	11.3	8.5	0.5
COc1c2c(cc3c1c(=O)c1ccccc1n3C)OCO2	·	·	-0.7	-9.1	·	·
Cc1ccc(NS(=O)(=O)c2ccc3c(c2)CC(=O)N3)cc1C	-7.4	0.0	7.7	-29.4	5.3	6.5
O=C(NS(=O)(=O)c1ccc2ccc(S(=O)(=O)NCCSc3ccccc3)cc2c1)c1cccc2ccccc12	·	·	3.3	3.1	·	·
Cc1ccnc(NC(=O)COc2ccc(Cl)cc2)n1	5.0	-13.5	-0.9	-5.2	9.9	19.4*
CC(C)(C)NC(=O)C1(N2C(=O)c3ccccc3C2=O)CCCC1	·	·	2.2	-9.2	·	·
O=C(CCCNS(=O)(=O)c1cccc2nsnc12)NC1CCCCC1	-19.7	-11.7	0.7	8.1	80.2*	3.6
Cc1ccc(NC(=O)c2nc[nH]c2C(=O)NCCCCNC(=O)c2[nH]cnc2C(=O)Nc2ccc(C)cc2)cc1	-10.0	-9.0	17.8	60.2*	1.1	·
Cc1cc(-c2n[nH]c(=S)n2Cc2ccccc2)cs1	-23.1	-16.4	1.1	-0.1	0.0	22.1*
CCOC(=O)N(C)C[C@@H]1OCc2cnnn2CCCC(=O)N([C@H](C)CO)C[C@@H]1C	·	·	2.0	-23.3	·	·
CCNC(=O)OC[C@H]1O[C@H](C#Cc2ccc(C(C)(C)C)cc2)C=C[C@H]1OC(C)=O	·	·	0.4	-9.6	·	·
Nc1[nH]c(C(=O)c2ccccc2)c(-c2ccccc2Br)c1C(=O)c1cccs1	·	·	-0.6	16.7	·	·

Screening data as filed in PubChem BioAssay.
